Statin myotox sup: protects C2C12 myotubes from simvastatin toxicity | ATP luminescence, 48 h; scaled: DMSO 0, geranylgeraniol control 100 | 330,000 compounds, 0.78% hits | rescue of ATP level, % at 7.49 µM;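 active = mean ATP rescue above about 67%, or every replicate alone reaching that limit, limit read from the data, passing the limit was not always enough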;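 also: myotubes were challenged with 10 µM simvastatin during compound exposure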
PGC1a acetyl inh: modulators of PGC1a acetylation | 350,000 compounds, 0.17% hits | U2OS PGC1a acetylation, AlphaScreen anti-acetyl-lysine; with virally co-expressed GCN5 acetyltransferase | inhibition, % at 15.6 µM | AID 651687;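 active = every replicate shows inhibition of at least 40%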;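 also: 0% = neutral control wells and 100% = positive control wells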
S100A4 MyoIIA: inhibitors of human S100A4 binding to myosin IIA peptide. P26447. S100A4/TAMRA-MyoIIA peptide fluorescence polarization. inhibition, % at 10.7 µM. 360,000 compounds, 0.14% hits;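 active = mean inhibition of at least 70% across replicates, with every replicate also reaching that level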
Target sequence (P26447 whole entry, looked up): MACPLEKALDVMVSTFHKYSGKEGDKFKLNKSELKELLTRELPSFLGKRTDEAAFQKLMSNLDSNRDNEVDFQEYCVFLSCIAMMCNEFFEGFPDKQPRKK
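Material: S100A4 monomer (human). Medium: Calcium-containing HEPES buffer, pH 7.2. Probe or stimulus: labelled myosin peptide probe, 5 nM. Compound dosing: one concentration per compound. Timing: polarization read 5 min after assay mix addition, stable 5–60 min. Benchmarks: DMSO as neutral control, TFP as positive control.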
Cneo AK release: Cryptococcus neoformans lysis via adenylate kinase release. 360,000 compounds, 0.2% hits. lysis activity, % at 15 µM. C. neoformans lysis, adenylate kinase release luminescence, 4 h; normalised: neutral wells 0, clomiphene wells 100;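 active = mean lysis activity across replicates of at least 80%, whatever share of replicates individually reach that level; inactive = mean lysis activity below 80%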
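Material: C. neoformans cells; Schedule: 4 h static compound exposure, 37 °C, read 1 h post-reagent; Measured by: adenylate kinase release luminescence; Read-out: signal increase indicating cell lysis; Controls: Clomiphene as positive lysis control.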
rRNA inh HTS: inhibitors of bacterial rRNA selective over humanized ribosomes. GFP signal change (wild-type ribosome), % (test concentration not listed). 350,000 compounds, 1.6% hits. E. coli WT GFP vs humanized-ribosome RFP mutants, fluorescence, 24 h; hits give low values; DMSO median 0, no signal -100;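 active = significant combined selectivity score with lowered wild-type GFP, culture density cut under 30%, mutant RFP and density less affected; inactive = any of these conditions unmet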
SIRT5 block: blocks human SIRT5 desuccinylation of peptide. inhibition, % at 15 µM. 330,000 compounds, 1.1% hits. AID 652115. Purified SirT5, succinyl-peptide AMC, trypsin-coupled fluorescence. Q9NXA8; in the data active = inhibition above about 15%
Target sequence (Q9NXA8 whole entry, looked up): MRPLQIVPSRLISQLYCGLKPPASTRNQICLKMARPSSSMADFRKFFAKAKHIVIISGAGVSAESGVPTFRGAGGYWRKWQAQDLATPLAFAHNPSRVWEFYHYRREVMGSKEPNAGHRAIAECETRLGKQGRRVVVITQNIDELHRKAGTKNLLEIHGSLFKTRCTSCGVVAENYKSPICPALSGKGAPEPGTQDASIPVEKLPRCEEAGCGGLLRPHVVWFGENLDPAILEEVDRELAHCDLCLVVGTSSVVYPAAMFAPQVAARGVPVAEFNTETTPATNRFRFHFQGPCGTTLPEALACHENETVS
An asterisk follows results filed as active; u = inconclusive; x = no result shown; ! = not active in a repeat. Sampled rows, rich in hits. Any-hit rate of the full collection: about 3%.

SMILES | Statin myotox sup | PGC1a acetyl inh | S100A4 MyoIIA | Cneo AK release | rRNA inh HTS | SIRT5 block
CCNC(=O)Nc1ccc2c(c1)C(=O)N(C)[C@@H]1CC[C@H](CC(=O)Nc3ccccc3)O[C@H]1CO2 | -11 | -5 | 7 | -2 | 3 | -10
Cc1c(/C(O)=C2\C(=O)C(=O)N(CCCN(C)C)C2c2ccccc2)cnn1-c1ccccc1 (centres undefined) | -9 | 82* | 14 | x | 20 | -6
C/C(=N\N=C1\NC(=O)C(Cc2ccccc2)S1)c1ccccc1 (centres undefined) | x | -8 | 3 | x | -52* | -1
COc1ccc(S(=O)(=O)N[C@@H]2C=C[C@@H](CC(=O)N3CCC(Cc4ccccc4)CC3)O[C@H]2CO)cc1 | 23 | -9 | -17 | 95* | -21 | 9
Cc1ccc(S(=O)(=O)NCC(=O)OCC(=O)NCc2ccc(F)cc2)cc1 | x | -3 | 9 | x | 5 | 34*
CCCc1cc(=O)[nH]c(SCC(=O)Nc2cccc3ccccc23)n1 | 51 | x | 0 | -1 | -6 | 0
C[C@H]1CCCCO[C@H](CN(C)Cc2ccncc2)[C@@H](C)CN([C@@H](C)CO)C(=O)c2cc(N(C)C)ccc2O1 | 7 | 8 | 0 | -3 | 3 | -3
COc1ccc2c(c1)oc(=O)c1cc(OC)ccc12 | 5 | -5 | 1 | -2 | -2 | -2
O=S(=O)(Nc1ccn(-c2ccccc2)n1)c1ccc(Br)cc1 | -9 | -3 | -3 | 0 | -46* | -6
Cc1cnc(NC(=O)c2nn(C)cc2[N+](=O)[O-])s1 | x | -131 | -13 | x | 14 | -5
CN1/C(=C/C(=O)c2nc(S(C)(=O)=O)ncc2Cl)C(C)(C)c2ccccc21 | x | 83* | x | x | x | x
CN(C)c1ccc2c(c1)[C@@H]1C[C@@H](CC(=O)NCc3ccc4c(c3)OCO4)O[C@H](CO)[C@@H]1O2 | 4 | 4 | -20 | -4 | -1 | -2
COc1ccc(NC(=O)Nc2ccc3c(c2)C(=O)N([C@H](C)CO)C[C@@H](C)[C@@H](CN(C)C(=O)Nc2ccc(C(F)(F)F)cc2)O3)cc1 | -2 | -7 | -26 | 0 | -8 | 15*
O=C1OC(OC2CCCCC2)(c2ccccc2)c2ccccc21 (centres undefined) | 18 | -17 | -7 | 2 | -22* | -3
COCC(=O)Nc1ccc2c(c1)C(=O)N(C)C[C@H](OC)[C@H](C)CN(C(=O)c1ccccn1)[C@@H](C)CO2 | 10 | 0 | 7 | -4 | 5 | 5
C[C@@H]1CN([C@H](C)CO)S(=O)(=O)c2ccc(C#C[C@@H](C)O)cc2O[C@@H]1CN(C)C(=O)CC1CC1 | -10 | 2 | -1 | 13 | 2 | 3
CCOC(=O)C1(CCSC)NC(c2ccco2)C2C(=O)N(CC)C(=O)C21 (centres undefined) | 104* | 4 | x | 2 | x | x
CC(=O)N[C@H]1CC[C@@H](CCNC(=O)C2CCC2)O[C@H]1CO | -4 | 5 | 6 | 112* | 2 | 2
COc1ccc(S(=O)(=O)N(C)C[C@@H]2OCCCC[C@@H](C)Oc3ccc(NS(=O)(=O)c4ccc(F)cc4)cc3C(=O)N([C@H](C)CO)C[C@@H]2C)cc1 | 2 | 9 | -4 | 1 | 3 | 13
COc1ccc(NC(=O)Nc2ccc3c(c2)C(=O)N([C@H](C)CO)C[C@H](C)[C@H](CN(C)Cc2ccc(-c4ccccc4)cc2)O3)cc1 | -57 | -1 | 16 | -2 | -4 | 13
COc1ccccc1-n1c(=O)c(C#N)c(-c2ccc([N+](=O)[O-])cc2)c2cc(C(=O)c3cc(F)ccc3O)cnc21 | x | 3 | -8 | x | -4 | 1
C[C@@H]1CCCCO[C@@H](CN(C)Cc2ccc(C(F)(F)F)cc2)[C@@H](C)CN([C@@H](C)CO)C(=O)c2cc(NC(=O)CCC(F)(F)F)ccc2O1 | 83* | 13 | 8 | -5 | 5 | 8
C=C(C)Cn1c(N2CCN(c3ccc(OC)cc3)CC2)nc2c1c(=O)n(C)c(=O)n2C | x | -2 | -5 | x | -9 | 29*
CCOc1cc(/C=C(\CC(=O)O)c2nc3ccccc3s2)ccc1OCC(=O)Nc1cccc(C(F)(F)F)c1 | 6 | x | -2 | 1 | -12 | 4
COc1ccccc1-c1cnc2c(c1)C(=O)N([C@@H](C)CO)C[C@@H](C)[C@H](CN(C)C(=O)c1cccnc1)O2 | 5 | -7 | 23 | 89*! | 3 | -14
SMILES | Statin myotox sup | PGC1a acetyl inh | S100A4 MyoIIA | Cneo AK release | rRNA inh HTS | SIRT5 block
C[C@@H]1CN([C@H](C)CO)C(=O)c2c(c3ccccc3n2C)-c2ccccc2CO[C@H]1CN(C)S(=O)(=O)c1ccc(Cl)cc1 | 29 | -5 | 3 | 107* | 0 | 11
C[C@H]1CCCCO[C@H](CN(C)Cc2ccc(C(F)(F)F)cc2)[C@@H](C)CN([C@@H](C)CO)C(=O)c2cc(NS(=O)(=O)c3ccccc3)ccc2O1 | x | 6 | u | -21 | -3 | 20*
Cc1cccc(NC(=O)CNC(=O)c2ccccc2Cl)n1 | -7 | x | 99* | -1 | 1 | 0
CCN(CCN(C)C)C(=O)Cn1ncc2c1-c1cc(C)ccc1OC2 | -5 | 7 | 45 | -1 | 8 | x
Cc1ccccc1Nc1c([N+](=O)[O-])cncc1[N+](=O)[O-] | 16 | 6 | -5 | 1 | 7 | 3
Cc1ccc(-c2cnc3c(c2)C(=O)N([C@H](C)CO)C[C@@H](C)[C@@H](CN(C)C(=O)Cc2cccnc2)O3)cc1 | -3 | 2 | 27 | 18 | -1 | 1
CNC[C@H]1Oc2ccc(NS(=O)(=O)c3cccs3)cc2CC(=O)N([C@@H](C)CO)C[C@@H]1C | -16 | 2 | -27 | 1 | 3 | 0
O=C(Nc1ccc2nc3n(c(=O)c2c1)CCCCC3)c1c(F)ccc([N+](=O)[O-])c1F | 204* | x | 4 | -1 | -22* | -3
CC(C)c1ccc2[nH]c(O)c(N=NC(=O)c3cccc(S(=O)(=O)Nc4ccccc4Cl)c3)c2c1 | x | x | -8 | x | 19 | -3
Cc1noc(C)c1NC(=O)N(C)C[C@H]1Oc2ccc(NC(=O)Nc3cccc4ccccc34)cc2CC(=O)N([C@@H](C)CO)C[C@@H]1C | -17 | -8 | -3 | 56 | 1 | 4
CC(C)c1ccc2oc(=O)cc(CN3CCCCC3)c2c1 | -1 | 4 | 0 | 6 | -21* | 1
O=c1oc2ccccc2c(Nc2ccc(O)cc2)c1[N+](=O)[O-] | 133* | 37 | x | -1 | x | x
Cc1noc(C)c1NC(=O)Nc1ccc2c(c1)CC(=O)N([C@@H](C)CO)C[C@@H](C)[C@@H](CN(C)Cc1ccc(C(F)(F)F)cc1)O2 | 36 | 11 | -6 | -1 | 0 | -3
COCC(=O)Nc1ccc2c(c1)[C@H]1C[C@H](CC(=O)N(C)C)O[C@@H](CO)[C@H]1O2 | 2 | -5 | x | -1 | -1 | x
CC(C)Oc1ccc(C2CC(=O)NC3=C2C(=O)CCC3)cc1 (centres undefined) | x | -15 | x | 3 | x | x
CC(=O)N(C)C[C@H]1Oc2ccc(N(C)C)cc2CC(=O)N(C)C[C@H]1C | x | x | x | x | -1 | x
O=C(Nc1ccccc1)N1C[C@H]2[C@@H](c3ccccc31)[C@H](CO)N2C(=O)c1ccccc1F | -2 | -8 | 44 | -1 | 3 | -1
C[C@@H]1CN([C@@H](C)CO)S(=O)(=O)c2ccc(-c3ccncc3)cc2O[C@@H]1CN(C)C(=O)CN(C)C | 7 | 1 | -5 | -1 | 7 | -2
COc1ccc(CNCc2cccc(Oc3ccccc3)c2)cc1 | -11 | 4 | 22 | 12 | -25* | 10

High-throughput results deposited in PubChem by Broad Institute.
